This is an account of results in ChEMBL document CHEMBL1136623, “Cytotoxic activity of 6-alkynyl- and 6-alkenylpurines” (Bioorg Med Chem Lett, 2003).

Values after ≈ are worked out from the molar mass of the structure shown. Where only a bound is given, the exact number is not on record here.

Assay [1] deals with K562. Briefly: Inhibitory concentration required against human chronic myelogenous leukemic K-562 cell line after 5h, using [3H]thymidine incorporation assay. It counts as functional, cell-based. In outline:
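K-562 cells in log-phase growth seeded at 4×10^4 cells/mL in supplemented RPMI 1640. Purines at 10 to 0.078 µg/mL for 5 h, final DMSO 0.05% (vol/vol). Then a 2 h pulse of 1 µCi/well [3H]-thymidine, filter harvest, and counting of cell-bound radioactivity. IC50 is the concentration giving 50% inhibition of incorporation.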

The subject of assay [2] is K562. Briefly: Percent inhibition of [3H]-thymidine incorporation was determined in human chronic myelogenous leukemic K-562 cell line at 10 ug/mL after 48 hr. It counts as functional. The procedure, abridged:
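Single-concentration screen. K-562 cells in log growth seeded at 2×10^4 cells/mL in supplemented RPMI 1640 and exposed 48 h to purine at 10 µg/mL, final DMSO 0.05%. Followed by a 2 h [3H]-thymidine pulse (1 µCi/well), harvest onto fiberglass filters, and scintillation count. Reported as percent inhibition of incorporation.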

Assay [3] concerns K562. Briefly: Inhibitory concentration required against human chronic myelogenous leukemic K-562 cell line after 48h, using [3H]thymidine incorporation assay. The class given is functional, cell-based. The procedure, abridged:
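Logarithmically growing K-562 cells seeded at 2×10^4 cells/mL in RPMI 1640 with supplements. Exposed 48 h to purines at 10 to 0.078 µg/mL, final DMSO 0.05% (vol/vol). Pulsed 2 h with 1 µCi/well [3H]-thymidine, harvested onto fiberglass filters, and cell-associated radioactivity counted. IC50 taken as the concentration inhibiting incorporation by 50%.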
Background: Uptake of a labelled nucleoside into DNA is a usual measure of proliferation.

A word on the IC50: it is the point on the concentration scale where inhibition reaches its midpoint. A high value points to weaker potency in that assay. In general, inhibition refers to the drop in the measured response relative to a control, in per cent. A high value points to a response far below the control. For the compound `Clc1nc(C#Cc2ccccc2)c2ncn(Cc3ccccc3)c2n1`, the results for the IC50 in the assay with K562 [1] and in the assay on K562 [3] were 0.8 µg/mL (≈ 2.32 µM) and 0.12 µg/mL (≈ 0.348 µM), respectively. For the same compound, the inhibition at 10 µg/mL in the assay on K562 [2] was 100%.

Turning to `C(#Cc1ncnc2c1ncn2Cc1ccccc1)c1ccccc1`, the IC50 in the assay with K562 [1] was found to be 6 µg/mL (≈ 19.3 µM); in the assay with K562 [3], 1.3 µg/mL (≈ 4.19 µM). In addition, at 10 µg/mL the inhibition in the assay with K562 [2] was 98%.

In the assay on K562 [2], `C(=C\c1ncnc2c1ncn2C1CCOCC1)/c1ccsc1` registered an inhibition at 10 µg/mL of 58%. In the assay on K562 [2], `C(=C\c1[nH]cnc2ncnc1-2)/c1cccs1` came in with an inhibition at 10 µg/mL of 50%. Take `C(#Cc1[nH]cnc2ncnc1-2)c1ccccc1`: the IC50 turned out to be 5.9 µg/mL (≈ 26.8 µM) in the assay on K562 [1] and 0.7 µg/mL (≈ 3.18 µM) in the assay on K562 [3]. This compound returned an inhibition at 10 µg/mL in the assay on K562 [2] of 100%.

For the compound `C(=C\c1ncnc2c1ncn2C1CCOCC1)/c1ccccc1`, at 10 µg/mL the inhibition in the assay on K562 [2] was 66%. As to `Clc1nc(/C=C/c2ccccc2)c2ncn(Cc3ccccc3)c2n1`, the IC50 was 6 µg/mL (≈ 17.3 µM) in the assay on K562 [1] and 2 µg/mL (≈ 5.77 µM) with K562 [3]. In the assay with K562 [2], this compound showed an inhibition at 10 µg/mL of 99%. As for `Nc1nc(/C=C/c2ccccc2)c2ncn(Cc3ccccc3)c2n1`, the results for the IC50 in the assay on K562 [1] and with K562 [3] were 2 µg/mL (≈ 6.11 µM) and 1.2 µg/mL (≈ 3.67 µM), respectively. Besides, the inhibition at 10 µg/mL with K562 [2] was 91%. For `C=Cc1ncnc2ncn(Cc3ccccc3)c12`, the IC50 in the assay with K562 [1] stood at 1.4 µg/mL (≈ 5.93 µM); with K562 [3], 0.5 µg/mL (≈ 2.12 µM). This compound also came in with an inhibition at 10 µg/mL in the assay with K562 [2] of 100%.

With `C(=C\c1ncnc2c1ncn2C1CCOCC1)/c1ccco1`, the inhibition at 10 µg/mL in the assay on K562 [2] turned out to be 35%. Regarding `OC[C@H]1OC(n2cnc3c(/C=C/c4ccccc4)ncnc32)[C@H](O)[C@@H]1O` (stereo partly drawn), the IC50 in the assay with K562 [1] stood at 10 µg/mL (≈ 28.2 µM); in the assay with K562 [3], 2 µg/mL (≈ 5.64 µM). For the same compound, in the assay with K562 [2], the inhibition at 10 µg/mL was found to be 79%. With `C(=C\c1ncnc2c1ncn2Cc1ccccc1)/c1ccccc1`, the inhibition at 10 µg/mL with K562 [2] worked out at 93%. As to `OC[C@H]1OC(n2cnc3c(C#Cc4ccccc4)ncnc32)[C@H](O)[C@@H]1O` (stereo partly drawn), the figures for the IC50 with K562 [1] and in the assay on K562 [3] were 0.2 µg/mL (≈ 0.568 µM) and 0.1 µg/mL (≈ 0.284 µM), respectively. Besides, the inhibition at 10 µg/mL with K562 [2] came out at 100%. As for `C(#Cc1ncnc2c1ncn2C1CCOCC1)c1ccccc1`, the IC50 with K562 [1] came to 3.2 µg/mL (≈ 10.5 µM); in the assay with K562 [3] it was 0.5 µg/mL (≈ 1.64 µM). Further, 10 µg/mL produced 100% inhibition in the assay with K562 [2].

`C=Cc1ncnc2c1ncn2Cc1ccccc1`: the IC50 with K562 [1] worked out at 2.2 µg/mL (≈ 9.31 µM); in the assay on K562 [3] it was 1.1 µg/mL (≈ 4.66 µM). The same compound showed an inhibition at 10 µg/mL with K562 [2] of 100%. In the assay with K562 [2], `C/C(=C\C=C\c1[nH]cnc2ncnc1-2)CO` came in with an inhibition at 10 µg/mL of 6%. For `C(#Cc1nc(-c2ccccc2)nc2c1ncn2Cc1ccccc1)c1ccccc1`, the values for the IC50 with K562 [1] and in the assay on K562 [3] were 2.4 µg/mL (≈ 6.21 µM) and 1.4 µg/mL (≈ 3.62 µM), respectively. Also, in the assay on K562 [2], the inhibition at 10 µg/mL stood at 100%. Consider `C(=C\c1nc(-c2ccccc2)nc2c1ncn2Cc1ccccc1)/c1ccccc1`, for which, in the assay with K562 [2], testing at 10 µg/mL gave an inhibition of 34%. Compound `C(=C\c1[nH]cnc2ncnc1-2)/c1ccco1` yielded an inhibition at 10 µg/mL in the assay on K562 [2] of 24%. Compound `C(=C\c1ncnc2c1ncn2C1CCOCC1)/c1cccs1` gave an inhibition at 10 µg/mL in the assay on K562 [2] of 65%. `CC(C)=CC#Cc1[nH]cnc2ncnc1-2` displayed an inhibition at 10 µg/mL in the assay on K562 [2] of 30%.

Take `COc1ccc(/C=C/c2[nH]cnc3ncnc2-3)cc1`: in the assay with K562 [2], at 10 µg/mL the inhibition was 54%. Consider `C/C(=C\C#Cc1[nH]cnc2ncnc1-2)CO`, for which the inhibition at 10 µg/mL in the assay on K562 [2] turned out to be 17%. In the assay on K562 [2], `C(=C\c1[nH]cnc2ncnc1-2)/c1ccsc1` returned an inhibition at 10 µg/mL of 32%. Regarding `COc1ccc(/C=C/c2ncnc3c2ncn3C2CCOCC2)cc1`, the inhibition at 10 µg/mL in the assay on K562 [2] stood at 58%. In turn, `C(=C\c1[nH]cnc2ncnc1-2)/c1ccccc1` came in with an inhibition at 10 µg/mL in the assay with K562 [2] of 28%. `C/C(=C\C=C\c1ncnc2c1ncn2C1CCOCC1)CO` returned an inhibition at 10 µg/mL in the assay with K562 [2] of 27%. With `Nc1nc(F)nc2c1ncn2[C@@H]1O[C@H](CO)[C@@H](O)[C@@H]1O` [FLUDARABINE], the IC50 in the assay with K562 [1] and in the assay on K562 [3] was 0.6 µg/mL (≈ 2.1 µM) in each case. In addition, in the assay with K562 [2], the inhibition at 10 µg/mL came out at 98%. Compound `Nc1nc(/C=C/c2ccccc2)c2[nH]cnc2n1` came in with an inhibition at 10 µg/mL in the assay with K562 [2] of 2%.

With `Clc1nc2c(C#Cc3ccccc3)ncnc2n1C1CCOCC1`, the results for the IC50 in the assay on K562 [1] and with K562 [3] were 7 µg/mL (≈ 20.7 µM) and 6.1 µg/mL (≈ 18 µM), respectively. The inhibition at 10 µg/mL in the assay on K562 [2] came to 85%. Consider `Sc1ncnc2nc[nH]c12` [MERCAPTOPURINE ANHYDROUS], for which the values for the IC50 in the assay with K562 [1] and with K562 [3] were over 10 µg/mL and 0.6 µg/mL (≈ 3.94 µM), respectively. Besides, at 10 µg/mL the inhibition in the assay with K562 [2] was 80%. Take `COC(=O)/C(C)=C/C#Cc1[nH]cnc2ncnc1-2`: the IC50 stood at 3.2 µg/mL (≈ 13.2 µM) in the assay with K562 [1] and 1.6 µg/mL (≈ 6.61 µM) in the assay on K562 [3]. In the assay on K562 [2], this compound came in with an inhibition at 10 µg/mL of 100%. On to `COC(=O)/C(C)=C/C=C/c1[nH]cnc2ncnc1-2`, for which testing at 10 µg/mL in the assay on K562 [2] gave an inhibition of 20%.
